Laboratory results taken from ChEMBL document CHEMBL1153606, “Microwave assisted synthesis of new indophenazine 1,3,5-trisubstruted pyrazoline derivatives of benzofuran and their antimicrobial activity” (2009).
Values after ≈ are worked out from the molar mass of the structure shown. Active and inactive are the calls of the source. The rule behind the calls is not given here.

How the values were obtained:
Candida albicans = experiment: Antifungal activity against Candida albicans after 30 to 72 hrs by agar culture method; assay type: functional, organism-based
How it was run: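 Agar well assay on C. albicans: compounds at a range of concentrations in DMF were loaded into 6 mm wells. Plates were incubated at 30 °C for 30–72 h. Inhibition zones were read in mm against standard drugs.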

Streptococcus pyogenes [1] = experiment: Antibacterial activity against multidrug-resistant Streptococcus pyogenes after 20 hrs by cylinder and well method; assay type: functional
How it was run: (§1)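 Agar diffusion assay: organisms grown overnight on 2% agar with 5% sheep blood under 10% CO2. Inocula were diluted in Ringer solution, treated in Todd–Hewitt medium and spread on agar plates. Drug spots were applied, with about 5 × 10^3 CFU/spot. Plates were held at 37 °C for 20 h. Inhibition zones were read in mm against standard drugs and vehicle.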

Streptococcus pyogenes [2] = experiment: Antibacterial activity against multidrug-resistant Streptococcus pyogenes after 24 hrs by broth microdilution method; assay type: functional
How it was run: (§2)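 MIC was determined in Mueller–Hinton broth.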

Staphylococcus aureus [3] = experiment: Antibacterial activity against multidrug-resistant Staphylococcus aureus after 24 hrs by broth microdilution method; assay type: functional; how it was run: as §2
Staphylococcus aureus [4] = experiment: Antibacterial activity against multidrug-resistant Staphylococcus aureus after 20 hrs by cylinder and well method; assay type: functional; how it was run: as §1
[5] = test system: Salmonella enterica subsp. enterica; experiment: Antibacterial activity against multidrug-resistant Salmonella typhi after 24 hrs by broth microdilution method; assay type: functional, Salmonella enterica subsp. enterica serovar Typhi; how it was run: as §2
[6] = test system: Salmonella enterica subsp. enterica; experiment: Antibacterial activity against multidrug-resistant Salmonella typhi after 20 hrs by cylinder and well method; assay type: functional, Salmonella enterica subsp. enterica serovar Typhi; how it was run: as §1
Streptococcus agalactiae [7] = experiment: Antibacterial activity against multidrug-resistant Streptococcus agalactiae after 24 hrs by broth microdilution method; assay type: functional; how it was run: as §2
Streptococcus agalactiae [8] = experiment: Antibacterial activity against multidrug-resistant Streptococcus agalactiae after 20 hrs by cylinder and well method; assay type: functional; how it was run: as §1
Streptococcus pneumoniae [9] = experiment: Antibacterial activity against multidrug-resistant Streptococcus pneumoniae after 20 hrs by cylinder and well method; assay type: functional; how it was run: as §1
Streptococcus pneumoniae [10] = experiment: Antibacterial activity against multidrug-resistant Streptococcus pneumoniae after 24 hrs by broth microdilution method; assay type: functional; how it was run: as §2
Pseudomonas aeruginosa [11] = experiment: Antibacterial activity against multidrug-resistant Pseudomonas aeruginosa after 24 hrs by broth microdilution method; assay type: functional; how it was run: as §2
Pseudomonas aeruginosa [12] = experiment: Antibacterial activity against multidrug-resistant Pseudomonas aeruginosa after 20 hrs by cylinder and well method; assay type: functional; how it was run: as §1
Escherichia coli [13] = experiment: Antibacterial activity against multidrug-resistant Escherichia coli after 20 hrs by cylinder and well method; assay type: functional; how it was run: as §1
Escherichia coli [14] = experiment: Antibacterial activity against multidrug-resistant Escherichia coli broth after 24 hrs by broth microdilution method; assay type: functional; how it was run: as §2

SMILES	Activity (Candida albicans)	inhibition zone (IZ) (Streptococcus pyogenes [1]) [mm]	MIC (Streptococcus pyogenes [2]) [µg/mL]	MIC (Staphylococcus aureus [3]) [µg/mL]	inhibition zone (IZ) (Staphylococcus aureus [4]) [mm]	MIC [5] [µg/mL]	inhibition zone (IZ) [6] [mm]	MIC (Streptococcus agalactiae [7]) [µg/mL]	inhibition zone (IZ) (Streptococcus agalactiae [8]) [mm]	inhibition zone (IZ) (Streptococcus pneumoniae [9]) [mm]	MIC (Streptococcus pneumoniae [10]) [µg/mL]	MIC (Pseudomonas aeruginosa [11]) [µg/mL]	inhibition zone (IZ) (Pseudomonas aeruginosa [12]) [mm]	inhibition zone (IZ) (Escherichia coli [13]) [mm]	MIC (Escherichia coli [14]) [µg/mL]
O=C(Cn1c2ccccc2c2nc3ccccc3nc21)N1N=C(c2cc3ccccc3o2)CC1c1ccccc1O (stereo not drawn)	inactive	10	26 (≈ 48.4 µM)	6 (≈ 11.2 µM)	13	8.5 (≈ 15.8 µM)	13	22 (≈ 40.9 µM)	11	12	9.5 (≈ 17.7 µM)	3.5 (≈ 6.51 µM)	15	18	1 (≈ 1.86 µM)
COc1ccc(C2CC(c3cc4ccccc4o3)=NN2C(=O)Cn2c3ccccc3c3nc4ccccc4nc32)cc1 (stereo not drawn)	inactive	14	23.5 (≈ 42.6 µM)	8 (≈ 14.5 µM)	12	12 (≈ 21.8 µM)	11	19 (≈ 34.4 µM)	14	16	4.5 (≈ 8.16 µM)	12.5 (≈ 22.7 µM)	13	17	5 (≈ 9.06 µM)
O=C(Cn1c2ccccc2c2nc3ccccc3nc21)N1N=C(c2cc3ccccc3o2)CC1c1ccc(O)cc1 (stereo not drawn)	inactive	15	20.5 (≈ 38.1 µM)	6.5 (≈ 12.1 µM)	14	19.5 (≈ 36.3 µM)	8	32.5 (≈ 60.5 µM)	8	12	8.5 (≈ 15.8 µM)	26 (≈ 48.4 µM)	8	10	14 (≈ 26 µM)
O=C(Cn1c2ccccc2c2nc3ccccc3nc21)N1N=C(c2cc3ccccc3o2)CC1c1ccc(Cl)cc1 (stereo not drawn)	inactive	14	22 (≈ 39.6 µM)	16.5 (≈ 29.7 µM)	8	16 (≈ 28.8 µM)	10	28 (≈ 50.4 µM)	10	15	5.5 (≈ 9.89 µM)	16.5 (≈ 29.7 µM)	10	7	22.5 (≈ 40.5 µM)
C[C@@H]1CN(c2c(F)c(N)c3c(=O)c(C(=O)O)cn(C4CC4)c3c2F)C[C@H](C)N1 [SPARFLOXACIN]		38	15 (≈ 38.2 µM)	0.25 (≈ 0.637 µM)	36	0.5 (≈ 1.27 µM)	34	12 (≈ 30.6 µM)	38	34	0.04 (≈ 0.102 µM)	4.6 (≈ 11.7 µM)	33	30	0.26 (≈ 0.663 µM)
CCn1cc(C(=O)O)c(=O)c2cc(F)c(N3CCNCC3)cc21 [NORFLOXACIN]		30	2.6 (≈ 8.14 µM)	1.5 (≈ 4.7 µM)	28	20.2 (≈ 63.3 µM)	24	22 (≈ 68.9 µM)	32	22	0.12 (≈ 0.376 µM)	1.8 (≈ 5.64 µM)	28	20	1.3 (≈ 4.07 µM)
O=C(Cn1c2ccccc2c2nc3ccccc3nc21)N1N=C(c2cc3ccccc3o2)CC1c1ccco1 (stereo not drawn)	inactive	8	30 (≈ 58.6 µM)	10.5 (≈ 20.5 µM)	10	16.5 (≈ 32.3 µM)	9	26.5 (≈ 51.8 µM)	10	14	5.6 (≈ 10.9 µM)	21 (≈ 41.1 µM)	8	10	15 (≈ 29.3 µM)
O=C(Cn1c2ccccc2c2nc3ccccc3nc21)N1N=C(c2cc3ccccc3o2)CC1c1ccccc1Cl (stereo not drawn)	inactive	12	25 (≈ 45 µM)	10 (≈ 18 µM)	11	15 (≈ 27 µM)	9	30 (≈ 54 µM)	10	14	7 (≈ 12.6 µM)	17.5 (≈ 31.5 µM)	9	8	21.5 (≈ 38.7 µM)
COc1ccccc1C1CC(c2cc3ccccc3o2)=NN1C(=O)Cn1c2ccccc2c2nc3ccccc3nc21 (stereo not drawn)	inactive	15	22.5 (≈ 40.8 µM)	7.5 (≈ 13.6 µM)	11	15.5 (≈ 28.1 µM)	7	25 (≈ 45.3 µM)	9	10	11.5 (≈ 20.8 µM)	14.5 (≈ 26.3 µM)	12	9	16.5 (≈ 29.9 µM)
CN(C)c1ccc(C2CC(c3cc4ccccc4o3)=NN2C(=O)Cn2c3ccccc3c3nc4ccccc4nc32)cc1 (stereo not drawn)	inactive	9	25.5 (≈ 45.2 µM)	7 (≈ 12.4 µM)	14	9.5 (≈ 16.8 µM)	10	36.5 (≈ 64.6 µM)	7	13	9 (≈ 15.9 µM)	14 (≈ 24.8 µM)	11	10	13.5 (≈ 23.9 µM)
O=C(Cn1c2ccccc2c2nc3ccccc3nc21)N1N=C(c2cc3ccccc3o2)CC1/C=C/c1ccccc1 (stereo not drawn)	inactive	10	26.5 (≈ 48.4 µM)	4.5 (≈ 8.22 µM)	14	14.5 (≈ 26.5 µM)	10	22.5 (≈ 41.1 µM)	9	12	10 (≈ 18.3 µM)	18.5 (≈ 33.8 µM)	10	8	20.5 (≈ 37.4 µM)
COc1ccc(C2CC(c3cc4ccccc4o3)=NN2C(=O)Cn2c3ccccc3c3nc4ccccc4nc32)c(O)c1 (stereo not drawn)	inactive	14	26 (≈ 45.8 µM)	9 (≈ 15.9 µM)	13	14.5 (≈ 25.5 µM)	11	28 (≈ 49.3 µM)	11	16	5 (≈ 8.81 µM)	18.5 (≈ 32.6 µM)	10	11	13.5 (≈ 23.8 µM)
O=C(Cn1c2ccccc2c2nc3ccccc3nc21)N1N=C(c2cc3ccccc3o2)CC1c1ccccc1[N+](=O)[O-] (stereo not drawn)	inactive	10	24 (≈ 42.4 µM)	9.5 (≈ 16.8 µM)	12	14.5 (≈ 25.6 µM)	10	22 (≈ 38.8 µM)	12	13	8.5 (≈ 15 µM)	10.5 (≈ 18.5 µM)	12	16	5.5 (≈ 9.71 µM)
O=C(O)c1ccccc1C1CC(c2cc3ccccc3o2)=NN1C(=O)Cn1c2ccccc2c2nc3ccccc3nc21 (stereo not drawn)	inactive	10	30.5 (≈ 53.9 µM)	8.5 (≈ 15 µM)	12	15 (≈ 26.5 µM)	8	24 (≈ 42.4 µM)	10	12	10.5 (≈ 18.6 µM)	6.5 (≈ 11.5 µM)	14	11	13 (≈ 23 µM)
O=C(Cn1c2ccccc2c2nc3ccccc3nc21)N1N=C(c2cc3ccccc3o2)CC1c1cccc([N+](=O)[O-])c1 (stereo not drawn)	inactive	12	28 (≈ 49.4 µM)	12.5 (≈ 22.1 µM)	9	13 (≈ 22.9 µM)	10	26 (≈ 45.9 µM)	12	14	8 (≈ 14.1 µM)	5.5 (≈ 9.71 µM)	16	13	10.5 (≈ 18.5 µM)
O=C(Cn1c2ccccc2c2nc3ccccc3nc21)N1N=C(c2cc3ccccc3o2)CC1c1ccccc1 (stereo not drawn)	inactive	12	28.5 (≈ 54.6 µM)	2.5 (≈ 4.79 µM)	16	17 (≈ 32.6 µM)	8	28.5 (≈ 54.6 µM)	8	20	2 (≈ 3.83 µM)	15.5 (≈ 29.7 µM)	11	14	8 (≈ 15.3 µM)
